Tests used:
Assay type in all cases: functional
[1] = tested on: NCI-H522; experiment: Cytotoxicity against human NCI-H522 cells after 48 hrs by SRB assay; conditions: NCI-H522, 48 h
In short: (§1)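 NCI 60-cell-line screen. Cells preincubated 24 h at 37 °C, 5% CO2; time-zero plates TCA-fixed. Compounds dissolved in DMSO and tested at five concentrations (100, 10, 1.0, 0.1, 0.01 µM) for 48 h continuous exposure. Adherent cells fixed with cold TCA (10% final), then SRB stained; absorbance at 515 nm. GI50, TGI and LC50 calculated from growth relative to time-zero and untreated controls.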

[2] = tested on: Malme-3M; experiment: Cytotoxicity against human MALME-3M cells after 48 hrs by SRB assay; in short: as §1
[3] = tested on: SK-MEL-2; experiment: Cytotoxicity against human SK-MEL-2 cells after 48 hrs by SRB assay; conditions: SK-MEL-2, 48 h; in short: as §1
[4] = tested on: CAKI-1; experiment: Cytotoxicity against human Caki1 cells after 48 hrs by SRB assay; conditions: CAKI-1, 48 h; in short: as §1
[5] = tested on: HOP-92; experiment: Cytotoxicity against human HOP92 cells after 48 hrs by SRB assay; conditions: HOP-92, 48 h; in short: as §1
[6] = tested on: A549; experiment: Cytotoxicity against human A549/ATCC cells after 48 hrs by SRB assay; conditions: A549, 48 h; in short: as §1
[7] = tested on: SK-OV-3; experiment: Cytotoxicity against human SKOV3 cells after 48 hrs by SRB assay; conditions: SK-OV-3, 48 h; in short: as §1
[8] = tested on: Hs-578T; experiment: Cytotoxicity against human Hs578T cells after 48 hrs by SRB assay; in short: as §1
[9] = tested on: LOX IMVI; experiment: Cytotoxicity against human LOXIMVI cells after 48 hrs by SRB assay; in short: as §1
[10] = tested on: MDA-MB-435; experiment: Cytotoxicity against human MDA-MB-435 cells after 48 hrs by SRB assay; conditions: MDA-MB-435, 48 h; in short: as §1
[11] = tested on: BT-549; experiment: Cytotoxicity against human BT549 cells after 48 hrs by SRB assay; conditions: BT-549, 48 h; in short: as §1
[12] = tested on: NCI-H460; experiment: Cytotoxicity against human NCI-H460 cells after 48 hrs by SRB assay; conditions: NCI-H460, 48 h; in short: as §1
[13] = tested on: HCT-15; experiment: Cytotoxicity against human HCT15 cells after 48 hrs by SRB assay; conditions: HCT-15, 48 h; in short: as §1
[14] = tested on: PC-3; experiment: Cytotoxicity against human PC3 cells after 48 hrs by SRB assay; conditions: PC-3, 48 h; in short: as §1
[15] = tested on: MDA-MB-468; experiment: Cytotoxicity against human MDA-MB-468 cells after 48 hrs by SRB assay; conditions: MDA-MB-468, 48 h; in short: as §1
[16] = tested on: HOP-62; experiment: Cytotoxicity against human HOP62 cells after 48 hrs by SRB assay; conditions: HOP-62, 48 h; in short: as §1
[17] = tested on: RPMI-8226; experiment: Cytotoxicity against human RPMI8226 cells after 48 hrs by SRB assay; conditions: RPMI-8226, 48 h; in short: as §1
[18] = tested on: OVCAR-8; experiment: Cytotoxicity against human OVCAR8 cells after 48 hrs by SRB assay; conditions: OVCAR-8, 48 h; in short: as §1
[19] = tested on: CCRF-CEM; experiment: Cytotoxicity against human CCRF-CEM cells after 48 hrs by SRB assay; in short: as §1
[20] = tested on: M14; experiment: Cytotoxicity against human M14 cells after 48 hrs by SRB assay; conditions: M14, 48 h; in short: as §1
[21] = tested on: SK-MEL-28; experiment: Cytotoxicity against human SK-MEL-28 cells after 48 hrs by SRB assay; conditions: SK-MEL-28, 48 h; in short: as §1
[22] = tested on: 786-0; experiment: Cytotoxicity against human 786-0 cells after 48 hrs by SRB assay; conditions: 786-0, 48 h; in short: as §1
[23] = tested on: KM12; experiment: Cytotoxicity against human KM12 cells after 48 hrs by SRB assay; conditions: KM12, 48 h; in short: as §1
[24] = tested on: MCF7; experiment: Cytotoxicity against human MCF7 cells after 48 hrs by SRB assay; conditions: MCF7, 48 h; in short: as §1
[25] = tested on: HL-60(TB); experiment: Cytotoxicity against human HL-60(TB) cells after 48 hrs by SRB assay; conditions: HL-60, 48 h; in short: as §1
[26] = tested on: ACHN; experiment: Cytotoxicity against human ACHN cells after 48 hrs by SRB assay; in short: as §1
[27] = tested on: HT-29; experiment: Cytotoxicity against human HT-29 cells after 48 hrs by SRB assay; conditions: HT-29, 48 h; in short: as §1
[28] = tested on: SK-MEL-5; experiment: Cytotoxicity against human SK-MEL-5 cells after 48 hrs by SRB assay; conditions: SK-MEL-5, 48 h; in short: as §1
[29] = tested on: UACC-62; experiment: Cytotoxicity against human UACC62 cells after 48 hrs by SRB assay; conditions: UACC-62, 48 h
In short: (§2)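 NCI 60-cell screen. Cells grew 24 h (37 °C, 5% CO2) before compound was added. Compounds were in DMSO and diluted in medium with gentamicin, then tested at five levels (100, 10, 1.0, 0.1, 0.01 µM) with 48 h continuous exposure. Adherent cells were fixed with TCA (10% final) and stained with 0.4% SRB, absorbance read at 515 nm. A time-zero plate was included. LC50 is the concentration giving 50% loss of protein relative to time zero.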

[30] = tested on: SN12C; experiment: Cytotoxicity against human SN12C cells after 48 hrs by SRB assay; in short: as §1
[31] = tested on: COLO 205; experiment: Cytotoxicity against human COLO205 cells after 48 hrs by SRB assay; conditions: COLO 205, 48 h; in short: as §1
[32] = tested on: HCT-116; experiment: Cytotoxicity against human HCT116 cells after 48 hrs by SRB assay; conditions: HCT-116, 48 h; in short: as §1
[33] = tested on: T47D; experiment: Cytotoxicity against human T47D cells after 48 hrs by SRB assay; in short: as §2
[34] = tested on: SR; experiment: Cytotoxicity against human SR cells after 48 hrs by SRB assay; in short: as §2
[35] = tested on: NCI/ADR-RES; experiment: Cytotoxicity against human NCI/ADR-RES cells after 48 hrs by SRB assay; in short: as §1
[36] = tested on: NCI-H23; experiment: Cytotoxicity against human NCI-H23 cells after 48 hrs by SRB assay; conditions: NCI-H23, 48 h; in short: as §1
[37] = tested on: OVCAR-3; experiment: Cytotoxicity against human OVCAR3 cells after 48 hrs by SRB assay; conditions: OVCAR-3, 48 h; in short: as §1
[38] = read-out: LC50 (the source's name)

## COc1ccc(C2CC(c3cccc(Nc4ccnc5cc(Cl)ccc45)c3)=NN2C=O)cc1 (centres undefined)
[1]
  GI50: 0.3 µM
[1]; [38]
  CC50: > 100 µM
[2]
  GI50: 0.74 µM
  LC50: > 100 µM
[3]
  GI50: 0.49 µM
  LC50: > 100 µM
[4]
  GI50: 0.33 µM
  LC50: 100 µM
[5]
  GI50: > 100 µM
  LC50 (concentration killing 50% of cells): > 100 µM
[6]
  GI50: 0.57 µM
[6]; [38]
  CC50: > 100 µM
[7]
  GI50: 0.7 µM
  LC50 (concentration killing 50% of cells): > 100 µM
[8]
  GI50: 0.36 µM
  LC50 (50% net cell kill): > 100 µM
[9]
  GI50: 0.58 µM
  LC50: 6.7 µM
[10]
  GI50: 0.14 µM
  LC50: > 100 µM
[11]
  GI50: 0.45 µM
  LC50 (50% net cell kill vs time zero): 55.6 µM
[12]
  GI50: 0.4 µM
  LC50: > 100 µM
[13]
  GI50: 0.44 µM
  LC50 (concentration killing 50% of cells relative to time zero): > 100 µM
[14]
  GI50: 0.85 µM
  LC50: > 100 µM
[15]
  GI50: 0.21 µM
  LC50: > 100 µM
[16]
  GI50: 0.66 µM
  LC50 (50% lethal concentration): > 100 µM
[17]
  GI50: 16.7 µM
  LC50 (concentration killing 50% of cells): > 100 µM
[18]
  GI50: 0.95 µM
  LC50 (50% net cell kill): > 100 µM
[19]
  GI50: 0.68 µM
  LC50 (concentration killing 50% of cells relative to time zero): > 100 µM
[20]
  GI50: 0.4 µM
[20]; [38]
  CC50: > 100 µM
[21]
  GI50: 0.96 µM
[21]; [38]
  CC50: > 100 µM
[22]
  GI50: 0.53 µM
  LC50: > 100 µM
[23]
  GI50: 0.44 µM
  LC50 (concentration killing 50% of cells): > 100 µM
[24]
  GI50: 0.37 µM
[24]; [38]
  CC50: > 100 µM
[25]
  GI50: 0.25 µM
[25]; [38]
  CC50: 5.28 µM
[26]
  GI50: 0.87 µM
[26]; [38]
  CC50: > 100 µM
[27]
  GI50: 0.34 µM
  LC50: > 100 µM
[28]
  GI50: 0.41 µM
  LC50 (concentration killing 50% of cells present at time zero): > 100 µM
[29]
  GI50: 0.67 µM
[29]; [38]
  CC50: > 100 µM
[30]
  GI50: 0.78 µM
  LC50 (50% net cell kill relative to time zero): > 100 µM
[31]
  GI50: 0.45 µM
  LC50: 13.9 µM
[32]
  GI50: 0.38 µM
  LC50: 38.1 µM
[33]
  GI50: 0.53 µM
  LC50 (concentration giving 50% cell kill relative to time zero): > 100 µM
[34]
  GI50: 0.24 µM
  LC50: > 100 µM
[35]
  GI50: 0.35 µM
[35]; [38]
  CC50: > 100 µM
[36]
  GI50: 0.95 µM
[36]; [38]
  CC50: > 100 µM
[37]
  GI50: 0.47 µM
  LC50: 77.4 µM
